Published values of several laboratories.
Lines come from different studies, so protocols differ.
Target: Ephrin type-B receptor 3 (EPHB3, Homo sapiens, UniProt P54753)
Residues used in one study (P54753 34-998): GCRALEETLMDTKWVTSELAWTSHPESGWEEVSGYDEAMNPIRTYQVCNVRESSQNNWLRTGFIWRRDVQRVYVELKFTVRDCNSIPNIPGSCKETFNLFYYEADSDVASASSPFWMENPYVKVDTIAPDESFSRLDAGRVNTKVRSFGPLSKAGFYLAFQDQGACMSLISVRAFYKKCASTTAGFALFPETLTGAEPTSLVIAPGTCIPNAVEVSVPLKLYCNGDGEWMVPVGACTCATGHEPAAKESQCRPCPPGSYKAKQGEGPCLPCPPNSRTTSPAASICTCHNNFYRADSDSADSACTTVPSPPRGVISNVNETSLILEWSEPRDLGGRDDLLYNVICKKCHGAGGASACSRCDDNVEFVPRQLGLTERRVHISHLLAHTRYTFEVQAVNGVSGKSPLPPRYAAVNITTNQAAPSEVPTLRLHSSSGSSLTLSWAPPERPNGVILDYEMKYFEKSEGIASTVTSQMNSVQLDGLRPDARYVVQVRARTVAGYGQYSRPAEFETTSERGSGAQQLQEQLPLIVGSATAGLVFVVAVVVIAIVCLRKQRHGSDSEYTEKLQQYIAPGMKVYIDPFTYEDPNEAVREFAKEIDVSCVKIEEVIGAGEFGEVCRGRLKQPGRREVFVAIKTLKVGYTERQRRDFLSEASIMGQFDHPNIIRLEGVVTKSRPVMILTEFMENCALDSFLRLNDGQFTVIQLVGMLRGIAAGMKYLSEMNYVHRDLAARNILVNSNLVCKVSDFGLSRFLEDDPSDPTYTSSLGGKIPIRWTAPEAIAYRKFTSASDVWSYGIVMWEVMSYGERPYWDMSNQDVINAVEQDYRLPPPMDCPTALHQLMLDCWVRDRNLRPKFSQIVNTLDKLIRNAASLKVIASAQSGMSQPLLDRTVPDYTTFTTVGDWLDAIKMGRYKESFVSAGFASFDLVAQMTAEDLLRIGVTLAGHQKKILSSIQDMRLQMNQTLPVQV

SMILES | test | setting | remaining binding [%]
CNC(=O)[C@@H]1CC[C@@H](n2c(-c3ccc4cnccc4c3)nc3ccc(C(=O)NCc4cccc(C(N)=O)c4)cc32)C1 | binding, competition with immobilised ligand | 1 µM | 100
O=S(=O)(NC1CCC(c2cc(F)ccc2F)(S(=O)(=O)c2ccc(Cl)cc2)CC1)C(F)(F)F (centres unmarked) | cell-free assay, competition with immobilised ligand | 1 µM | 100
Cc1cnn2ncc(-c3ccnc(N(C)C)n3)c2c1 | binding | 1 µM | 100
O=C(Nc1c[nH]nc1C(=O)NC1CCNCC1)c1cc(F)cc(F)c1 | binding, competition with immobilised ligand | 1 µM | 100
CN(C)c1ncc(F)c(-c2cnn3ncccc23)n1 | binding | 1 µM | 76
COc1ncc2cc3ccccc3nc2c1C#N | cell-free assay, competition with immobilised ligand | 5 µM | 1.4
O=C(c1ccc(Nc2nccc(-c3cc4ccccc4s3)n2)cc1)N1CCC(N2CCCC2)CC1 | binding, competition with immobilised ligand | 1 µM | 100
Cc1c(C(=O)O)cc(-c2ccc(C3CCNCC3)cc2)c2ccc(-c3ccc(C(F)(F)F)cc3)cc12 | cell-free assay, competition with immobilised ligand | 1 µM | 100
C[C@H]1CCN(c2nccc(-c3cnn4ncccc34)n2)C1 | binding | 1 µM | 100
COCCOc1nc(-c2ccc(Cl)nc2)nc2c1CN(C(=O)c1ncn3ccccc13)CC2 | cell-free assay, competition with immobilised ligand | 0.1 µM | 100
COc1cnc(Nc2cccc(S(N)(=O)=O)c2)nc1N1CCN(c2ccccc2)C(=O)C1 | binding, competition with immobilised ligand | 1 µM | 100
CN(CCCC(F)(F)F)c1nccc(-c2cnn3ncccc23)n1 | binding | 1 µM | 87
Nc1ncc2c(n1)-c1c([nH]c3ccc(C#CC4CC4)cc13)CCCC2 | binding, competition with immobilised ligand | 1 µM | 100
CCN1CCN(Cc2ccc(C(=O)Nc3ccc(C)c(Oc4ccc5c(c4)CC(=O)N5)c3)cc2C(F)(F)F)CC1 | binding, competition with immobilised ligand | 1 µM | 100
C[C@@H](c1cccc(C#N)c1)n1cc(Cl)cc(C(N)=O)c1=N | cell-free assay, competition with immobilised ligand | 1 µM | 85
N[C@@H]1CCN(c2nccc(-c3cnn4ncccc34)n2)C1 | binding | 1 µM | 100
COc1ccc2c(c1)O[C@H](c1ccc(OC)c(OC)c1)C[C@@H]2NC(=O)C1(c2ccc3c(c2)OC(F)(F)O3)CC1 | cell-free assay, competition with immobilised ligand | 1 µM | 91
CN(C)c1nccc(-c2cnc3ncccn23)n1 | binding | 1 µM | 91
O=C(NCCCC1CCCCC1)c1ccc(CNC(=O)c2cnn(-c3ccccc3)c2C(F)(F)F)cc1 | cell-free assay, competition with immobilised ligand | 0.1 µM | 79
Cc1cnc(Nc2ccc(C(=O)N3CCC(N4CCCC4)CC3)cc2)nc1-c1cc2ccccc2s1 | binding, competition with immobilised ligand | 1 µM | 77
